Measurements of several laboratories.
Lines come from different studies, so protocols differ.

COCCOC(=O)C1=C(C)NC(C)=C(C(=O)OC(C)C)C1c1cccc([N+](=O)[O-])c1 (centres unmarked) — AUC(0-inf) (male Sprague-Dawley rat; plasma; oral; 12 mg/kg): 502 ng·h/mL
O=C(Nc1ccc(-c2nc(-c3ccc(Cl)cc3)no2)cc1)C1CC(=O)N(Cc2ccco2)C1 (centres unmarked) — AUC(0-inf) (male Wistar rat; brain; intraperitoneal; 10 mg/kg): 12500 ng·h/mL
CNCc1cc(-c2ccccc2F)n(S(=O)(=O)c2cccnc2)c1 — AUC(0-inf) (Sprague-Dawley rat; plasma; oral; 10 mg/kg): 645 ng·h/mL
COc1cc2c3c(n(CCCN4CCOCC4)c(=O)c2cc1OC)-c1cc2c(cc1C3=O)OCO2 — AUC(0-inf) (male Fischer 344 rat; plasma; intravenous; 24 mg/m²; single dose): 421 ng·h/mL
Oc1c(Br)cc(Cl)c2cccnc12 — AUC(0-inf) (Sprague-Dawley rat; plasma; subcutaneous; 10 mg/kg): 5300 ng·h/mL
CCc1cc(OC)c2nccc(N3CCc4c(cc(Cn5ccnc5)cc4-c4cn(C)nc4C(F)(F)F)C3=O)c2c1 — AUC(0-inf) (male Sprague-Dawley rat; plasma; intravenous; 3 mg/kg): 955 ng·h/mL
COc1nc(-c2cc(C)c(N[C@@H](C)c3cc(F)cc(F)c3)nn2)ccc1-n1cnc(C)c1 — AUC(0-inf) (male Sprague-Dawley rat; plasma; intravenous; 1 mg/kg; single dose): 6710 ng·h/mL
CCc1cc(C(=O)NC)c2nccc(N3CCc4c(cc(Cn5ccnc5)cc4-c4cn(C)nc4C(F)(F)F)C3=O)c2c1 — AUC(0-inf) (male Sprague-Dawley rat; plasma; oral; 100 mg/kg): 117000 ng·h/mL
COc1ccc2c(Cc3ccccc3F)c3n(c(=O)c2c1OC)CCc1cc2c(cc1-3)OCO2 — AUC(0-inf) (rat; plasma; intravenous; 5 mg/kg): 22700 ng·h/mL
CCc1nc(C(N)=O)c(Nc2ccc(N3CCC(N4CCN(C)CC4)CC3)c(OC)c2)nc1NC1CCOCC1 — AUC(0-inf) (male Sprague-Dawley rat; plasma; oral; 10 mg/kg): 11500 ng·h/mL
COc1ccc2c(=O)n(C)c(-c3ccccc3)nc2c1 — AUC(0-inf) (male Sprague-Dawley rat; plasma; intravenous; 2 mg/kg): 857 ng·h/mL
O=C(Nc1cc(F)c(F)c(F)c1)c1ccc(F)c(S(=O)(=O)NCc2cccc(B(O)O)c2)c1 — AUC(0-inf) (male Sprague-Dawley rat; plasma; intravenous; 2 mg/kg): 246 ng·h/mL
CCOC(=O)[C@@]12C[C@@H]1[C@@H](n1ccc3c(NC)nc(C#Cc4ccc(Cl)s4)nc31)[C@H](O)[C@@H]2O — AUC(0-inf) (male Sprague-Dawley rat; plasma; oral; 3 mg/kg): 172 ng·h/mL
Cc1c(-c2ccccc2)cccc1N1C(=O)c2cc(CN[C@H](C(=O)O)C(C)O)c(OCc3cccc(C#N)c3)cc2C1=O (some centres unmarked) — AUC(0-inf) (Sprague-Dawley rat; plasma; oral; 50 mg/kg): 100 ng·h/mL
